Measurements published in ChEMBL document CHEMBL4130438, “6,7-Seco-ent-Kauranoids Derived from Oridonin as Potential Anticancer Agents” (J Nat Prod, 2017).
The source made the active and inactive calls. The calls are words filed in the database; no cut-off is given here.

Experiments:
Bel-7402 [1] = test: Antiproliferative activity against human Bel7402 cells after 72 hrs by MTT assay; type: functional, cell-based; conditions: Bel-7402, 72 h
How it was run: (§1)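 Cells pre-incubated 24 h at 37 °C, 5% CO2 in 96-well plates, then exposed to a range of compound concentrations (DMSO ≤0.25%) for 72 h. Viable cells read by MTT colour at 570 nm. Performed in quadruplicate, repeated three times. IC50 reported as means ± SD, n = 3.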

K562 = test: Antiproliferative activity against human K562 cells after 72 hrs by MTT assay; type: functional, cell-based; conditions: K562, 72 h; how it was run: as §1
MCF7 [2] = test: Antiproliferative activity against human MCF7 cells after 72 hrs by MTT assay; type: functional, cell-based; conditions: MCF7, 72 h; how it was run: as §1
MGC-803 = test: Antiproliferative activity against human MGC803 cells after 72 hrs by MTT assay; type: functional, cell-based; conditions: MGC-803, 72 h; how it was run: as §1
KB 3-1 = test: Antiproliferative activity against human KB-3-1 cells after 48 hrs by MTT assay; type: functional, cell-based
Homo sapiens = organism: Homo sapiens; test: Antiproliferative activity against human KB/CP4 cells after 48 hrs by MTT assay; type: functional, cell-based
Bel-7402 [3] = test: Cytotoxicity against human Bel7402 cells assessed as decrease in cell viability after 24 hrs by LDH release assay; type: functional, cell-based
How it was run: (§2)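 MCF-7 and Bel-7402 cells seeded at ~5 × 10^3 per well for 24 h, then exposed to compounds. LDH released into the medium measured with CytoTox-ONE reagent (10 min, ambient temperature) followed by stop solution. Fluorescence read at ex 560/em 590 nm.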

MCF7 [4] = test: Cytotoxicity against human MCF7 cells assessed as decrease in cell viability after 24 hrs by LDH release assay; type: functional, cell-based; how it was run: as §2
H22 = test: Antitumor activity against […] cells xenografted in ICR mouse assessed as inhibition of tumor volume at 20 mg/kg, iv qd administered for 14 consecutive days measured every 2 days relative to control; type: functional; conditions: 14 days
How it was run: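 Male ICR mice, five weeks old, implanted s.c. in the right flank with 1 × 10^6 H22 cells. After 7 days, randomised into groups of eight. Given i.v. once daily for 14 days, 10 or 20 mg/kg in 10% DMF/2% poloxamer/88% saline; negative controls received 0.9% saline i.v., positive control 20 mg/kg oridonin. Body weight and tumour volume (L × W²/2) recorded every 2 days. Tumours excised and weighed at sacrifice; inhibition (%) = (1 − treated/control mean tumour weight) × 100.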

SMILES | IC50 (Bel-7402 [1]) | IC50 (K562) | IC50 (MCF7 [2]) | IC50 (MGC-803) | Activity (KB 3-1) | Activity (Homo sapiens) | Activity (Bel-7402 [3]) | Activity (MCF7 [4]) | inhibition in vivo at 20 mg/kg (H22)
C=C1C(=O)[C@@]23C(=O)OC[C@]4(C=CCC(C)(C)[C@H]4C=O)[C@@H]2CC[C@@H]1[C@H]3OC(=O)c1cnccn1 | 1300 nM | 2900 nM | 3500 nM | 2800 nM | – | – | – | – | –
C=C1C(=O)[C@@]23C(=O)OC[C@]4(C=CCC(C)(C)[C@H]4C=O)[C@@H]2CC[C@@H]1[C@H]3OS(C)(=O)=O | 1300 nM | 1900 nM | 2000 nM | 2800 nM | – | – | – | – | –
C=C1C(=O)[C@@]23C(=O)OC[C@]4(C=CCC(C)(C)[C@H]4C=O)[C@@H]2CC[C@@H]1[C@H]3OC(=O)c1ccco1 | 840 nM | 780 nM | 1200 nM | 1300 nM | – | – | – | – | –
C=C1C(=O)[C@@]23C(=O)OC[C@]4(C=CCC(C)(C)[C@H]4C=O)[C@@H]2CC[C@@H]1[C@H]3OC(=O)c1ccc([N+](=O)[O-])cc1 | > 10000 nM | 1000 nM | 6400 nM | 7300 nM | – | – | – | – | –
C=C1C(=O)[C@@]23C(=O)OC[C@]4(C=CCC(C)(C)[C@H]4C=O)[C@@H]2CC[C@@H]1[C@H]3O | 2500 nM | 4200 nM | 6400 nM | 3000 nM | Active | Active | inactive | inactive | –
C=C1C(=O)[C@@]23C(=O)OC[C@]4(C=CCC(C)(C)[C@H]4C=O)[C@@H]2CC[C@@H]1[C@H]3OC(=O)CCCC | 2200 nM | 5500 nM | 3300 nM | 4300 nM | – | – | – | – | –
C=C1C(=O)[C@@]23C(=O)OC[C@]4([C@@H](OS(C)(=O)=O)CCC(C)(C)[C@H]4C=O)[C@@H]2CC[C@@H]1[C@H]3O | > 10000 nM | > 10000 nM | > 10000 nM | > 10000 nM | – | – | – | – | –
C=C1C(=O)[C@@]23C(=O)OC[C@]4(C=CCC(C)(C)[C@H]4C=O)[C@@H]2CC[C@@H]1[C@H]3OC(=O)c1cccc(C)c1 | 3600 nM | 550 nM | 1100 nM | 2400 nM | – | – | – | – | –
C=C1C(=O)[C@@]23C(=O)OC[C@]4([C@@H](OS(C)(=O)=O)CCC(C)(C)[C@H]4C=O)[C@@H]2CC[C@@H]1[C@H]3OC(=O)CCCC | 2200 nM | 4500 nM | 3700 nM | 3200 nM | – | – | – | – | –
C=C1C(=O)[C@@]23C(=O)OC[C@]4([C@@H]5O[C@@H]5CC(C)(C)[C@H]4C=O)[C@@H]2CC[C@@H]1[C@H]3O | 4600 nM | > 10000 nM | > 10000 nM | > 10000 nM | – | – | – | – | –
C=C1C(=O)[C@@]23C(=O)OC[C@]4(C=CCC(C)(C)[C@H]4C=O)[C@@H]2CC[C@@H]1[C@H]3OC(=O)/C=C/c1cccc([N+](=O)[O-])c1 | 5100 nM | 1400 nM | 2200 nM | 2900 nM | – | – | – | – | –
C=C1C(=O)[C@@]23C(=O)OC[C@]4(C=CCC(C)(C)[C@H]4C=O)[C@@H]2CC[C@@H]1[C@H]3OC(=O)/C=C/c1ccccc1 | 1500 nM | 1300 nM | 1500 nM | 950 nM | – | – | – | – | –
C=C1C(=O)[C@@]23C(=O)OC[C@]4(C=CCC(C)(C)[C@H]4C=O)[C@@H]2CC[C@@H]1[C@H]3OC(=O)CC | 7100 nM | 1200 nM | 3400 nM | 7300 nM | – | – | – | – | –
C=C1C(=O)[C@]23[C@H](O)[C@H]1CC[C@H]2[C@@]12CO[C@]3(O)[C@@H](O)[C@@H]1C(C)(C)CC[C@@H]2O [ORIDONIN] | > 10000 nM | 5100 nM | 9100 nM | 4500 nM | – | – | – | – | 51.2%
C=C1C(=O)[C@@]23C(=O)OC[C@]4([C@@H](OS(C)(=O)=O)CCC(C)(C)[C@H]4C=O)[C@@H]2CC[C@@H]1[C@H]3OS(C)(=O)=O | 3800 nM | 1200 nM | 9500 nM | 8800 nM | – | – | – | – | –
C=C1C(=O)[C@@]23C(=O)OC[C@]4(C=CCC(C)(C)[C@H]4C=O)[C@@H]2CC[C@@H]1[C@H]3OC(C)=O | 570 nM | 630 nM | 1000 nM | 950 nM | – | – | – | – | –
C=C1C(=O)[C@@]23C(=O)OC[C@]4([C@@H](OS(C)(=O)=O)CCC(C)(C)[C@H]4C=O)[C@@H]2CC[C@@H]1[C@H]3OC(=O)c1ccco1 | 1100 nM | 1700 nM | 2900 nM | 3400 nM | – | – | – | – | –
C=C1C(=O)[C@]23[C@H](O)[C@H]1CC[C@H]2[C@@]12CO[C@@]3(O)[C@@H](O)[C@@H]1C(C)(C)CC[C@@H]2OS(C)(=O)=O | 2700 nM | 3200 nM | 3900 nM | 3900 nM | – | – | – | – | –
C=C1C(=O)[C@@]23C(=O)OC[C@]4([C@@H](OS(C)(=O)=O)CCC(C)(C)[C@H]4C=O)[C@@H]2CC[C@@H]1[C@H]3OC(=O)c1ccc(F)cc1 | 3100 nM | 6200 nM | 5500 nM | 4500 nM | – | – | – | – | –
